In ChEMBL document CHEMBL1151705, “Novel azalides derived from 16-membered macrolides. Part II: Isolation of the linear 9-formylcarboxylic acid and its sequential macrocyclization with an amino alcohol or an azidoamine” (2008):
Values after ≈ are worked out from the molar mass of the structure shown.

Columns and labels:
Assay type in all cases: functional
[1] = test system: Streptococcus pneumoniae; experiment: Antimicrobial activity against Streptococcus pneumoniae 8 expressing inducible ermB after 20 hrs by agar dilution method; conditions: Streptococcus pneumoniae, 20 h; read-out: MIC
Procedure, shortened: (§1)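 Streptococci, H. influenzae and M. catarrhalis were precultured on blood agar plates. Suspensions of about 10⁶ CFU/ml were inoculated onto sensitivity disk agar supplemented with 5% horse blood and incubated at 37 °C for 20 h. MIC was read as the lowest drug concentration with no visible growth.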

[2] = test system: Streptococcus pneumoniae; experiment: Antimicrobial activity against Streptococcus pneumoniae 9 expressing mefA after 20 hrs by agar dilution method; conditions: Streptococcus pneumoniae, 20 h; read-out: MIC; procedure, shortened: as §1
[3] = test system: Streptococcus pneumoniae; experiment: Antimicrobial activity against Streptococcus pneumoniae 10 expressing mefA after 20 hrs by agar dilution method; conditions: Streptococcus pneumoniae, 20 h; read-out: MIC; procedure, shortened: as §1
[4] = test system: Streptococcus pyogenes; experiment: Antimicrobial activity against drug-susceptible Streptococcus pyogenes 1 after 20 hrs by agar dilution method; conditions: Streptococcus pyogenes, 20 h; read-out: MIC; procedure, shortened: as §1
[5] = test system: Streptococcus pyogenes; experiment: Antimicrobial activity against Streptococcus pyogenes 2 constitutively expressing ermB after 20 hrs by agar dilution method; procedure, shortened: as §1
[6] = test system: Streptococcus pyogenes; experiment: Antimicrobial activity against Streptococcus pyogenes 3 expressing mefA after 20 hrs by agar dilution method; conditions: Streptococcus pyogenes, 20 h; read-out: MIC; procedure, shortened: as §1
[7] = test system: Moraxella catarrhalis; experiment: Antimicrobial activity against drug-susceptible Moraxella catarrhalis 1 after 20 hrs by agar dilution method; conditions: Moraxella catarrhalis, 20 h; read-out: MIC; procedure, shortened: as §1
[8] = test system: Moraxella catarrhalis; experiment: Antimicrobial activity against drug-susceptible Moraxella catarrhalis 2 after 20 hrs by agar dilution method; conditions: Moraxella catarrhalis, 20 h; read-out: MIC; procedure, shortened: as §1
[9] = test system: Haemophilus influenzae; experiment: Antimicrobial activity against drug-susceptible Haemophilus influenzae 1 after 20 hrs by agar dilution method; conditions: Haemophilus influenzae, 20 h; read-out: MIC; procedure, shortened: as §1
[10] = test system: Haemophilus influenzae; experiment: Antimicrobial activity against drug-susceptible Haemophilus influenzae 2 after 20 hrs by agar dilution method; conditions: Haemophilus influenzae, 20 h; read-out: MIC; procedure, shortened: as §1
[11] = test system: Haemophilus influenzae; experiment: Antimicrobial activity against drug-susceptible Haemophilus influenzae 3 after 20 hrs by agar dilution method; conditions: Haemophilus influenzae, 20 h; read-out: MIC; procedure, shortened: as §1
[12] = test system: Haemophilus influenzae; experiment: Antimicrobial activity against drug-susceptible Haemophilus influenzae 4 after 20 hrs by agar dilution method; conditions: Haemophilus influenzae, 20 h; read-out: MIC; procedure, shortened: as §1
[13] = test system: Staphylococcus aureus; experiment: Antimicrobial activity against drug-susceptible Staphylococcus aureus 209P JC-1 after 20 hrs by agar dilution method; conditions: Staphylococcus aureus, 209P, 20 h; read-out: MIC
Procedure, shortened: (§2)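 Agar dilution MIC. S. aureus seed culture was grown in sensitivity test broth. Cell suspension (about 10⁶ CFU/ml) was inoculated onto sensitivity disk agar with 5% horse blood and incubated at 37 °C for 20 h. MIC was the lowest drug concentration that prevented visible growth.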

[14] = test system: Staphylococcus aureus; experiment: Antimicrobial activity against drug-susceptible Staphylococcus aureus 2 after 20 hrs by agar dilution method; conditions: Staphylococcus aureus, 20 h; read-out: MIC; procedure, shortened: as §2
[15] = test system: Staphylococcus aureus; experiment: Antimicrobial activity against drug-susceptible Staphylococcus aureus 3 after 20 hrs by agar dilution method; conditions: Staphylococcus aureus, 20 h; read-out: MIC; procedure, shortened: as §2
[16] = test system: Staphylococcus aureus; experiment: Antimicrobial activity against Staphylococcus aureus 4 constitutively expressing ermA after 20 hrs by agar dilution method; procedure, shortened: as §2
[17] = test system: Staphylococcus aureus; experiment: Antimicrobial activity against Staphylococcus aureus 5 expressing inducible ermB after 20 hrs by agar dilution method; conditions: Staphylococcus aureus, 20 h; read-out: MIC; procedure, shortened: as §2
[18] = test system: Streptococcus pneumoniae; experiment: Antimicrobial activity against drug-susceptible Streptococcus pneumoniae DP1 Type1 after 20 hrs by agar dilution method; conditions: Streptococcus pneumoniae, 20 h; read-out: MIC; procedure, shortened: as §1
[19] = test system: Streptococcus pneumoniae; experiment: Antimicrobial activity against drug-susceptible Streptococcus pneumoniae 2 after 20 hrs by agar dilution method; conditions: Streptococcus pneumoniae, 20 h; read-out: MIC; procedure, shortened: as §1
[20] = test system: Streptococcus pneumoniae; experiment: Antimicrobial activity against Streptococcus pneumoniae 5 constitutively expressing ermB/mefA after 20 hrs by agar dilution method; conditions: Streptococcus pneumoniae, 20 h; read-out: MIC; procedure, shortened: as §1
[21] = test system: Streptococcus pneumoniae; experiment: Antimicrobial activity against Streptococcus pneumoniae 7 expressing inducible ermB after 20 hrs by agar dilution method; conditions: Streptococcus pneumoniae, 20 h; read-out: MIC; procedure, shortened: as §1
[22] = test system: Staphylococcus aureus; experiment: Antimicrobial activity against Staphylococcus aureus 6 expressing inducible ermB after 20 hrs by agar dilution method; procedure, shortened: as §2
[23] = test system: Streptococcus pneumoniae; experiment: Antimicrobial activity against Streptococcus pneumoniae 6 constitutively expressing ermB after 20 hrs by agar dilution method; conditions: Streptococcus pneumoniae, 20 h; read-out: MIC; procedure, shortened: as §1

MIC [1] [µg/mL] | MIC [2] [µg/mL] | MIC [3] [µg/mL] | MIC [4] [µg/mL] | MIC [5] [µg/mL] | MIC [6] [µg/mL] | MIC [7] [µg/mL] | MIC [8] [µg/mL] | MIC [9] [µg/mL] | MIC [10] [µg/mL] | MIC [11] [µg/mL] | MIC [12] [µg/mL] | MIC [13] [µg/mL] | MIC [14] [µg/mL] | MIC [15] [µg/mL] | MIC [16] [µg/mL] | MIC [17] [µg/mL] | MIC [18] [µg/mL] | MIC [19] [µg/mL] | MIC [20] [µg/mL] | also measured | SMILES
32 (≈ 31.8 µM) | 0.5 (≈ 0.496 µM) | 0.25 (≈ 0.248 µM) | 0.25 (≈ 0.248 µM) | > 128 | 0.25 (≈ 0.248 µM) | 0.25 (≈ 0.248 µM) | 0.5 (≈ 0.496 µM) | > 128 | 2 (≈ 1.99 µM) | 4 (≈ 3.97 µM) | 8 (≈ 7.94 µM) | 0.5 (≈ 0.496 µM) | 1 (≈ 0.993 µM) | 0.5 (≈ 0.496 µM) | > 128 | 0.5 (≈ 0.496 µM) | 0.25 (≈ 0.248 µM) | 0.25 (≈ 0.248 µM) | > 128 | MIC [21]: 8 µg/mL (≈ 7.94 µM); MIC [22]: 1 µg/mL (≈ 0.993 µM) | CCOC(=O)[C@H]1[C@H](C)O[C@@H](O[C@H]2[C@H](N(C)C)[C@@H](O)[C@H](O[C@H]3[C@@H](CC=O)C[C@@H](C)[C@@H](OC(C)=O)CN(CCCCc4ccccc4)CCCOC(=O)C[C@@H](OC(=O)CC)[C@@H]3OC)O[C@@H]2C)C[C@@]1(C)OC(C)=O
8 (≈ 8.17 µM) | 0.06 (≈ 0.0613 µM) | 0.06 (≈ 0.0613 µM) | 0.06 (≈ 0.0613 µM) | > 128 | 0.13 (≈ 0.133 µM) | 0.13 (≈ 0.133 µM) | 0.25 (≈ 0.255 µM) | 32 (≈ 32.7 µM) | 1 (≈ 1.02 µM) | 4 (≈ 4.08 µM) | 8 (≈ 8.17 µM) | 0.13 (≈ 0.133 µM) | 0.5 (≈ 0.511 µM) | 0.25 (≈ 0.255 µM) | > 128 | 0.5 (≈ 0.511 µM) | 0.06 (≈ 0.0613 µM) | 0.13 (≈ 0.133 µM) | 128 (≈ 131 µM) | MIC [23]: > 128 µg/mL; MIC [21]: 8 µg/mL (≈ 8.17 µM); MIC [22]: 0.5 µg/mL (≈ 0.511 µM) | CCOC(=O)[C@H]1[C@H](C)O[C@@H](O[C@H]2[C@H](N(C)C)[C@@H](O)[C@H](O[C@H]3[C@@H](CC=O)C[C@@H](C)[C@@H](O)CN(CCCCc4ccccc4)CC[C@@H](C)OC(=O)C[C@@H](OC(=O)CC)[C@@H]3OC)O[C@@H]2C)C[C@@]1(C)OC(C)=O
> 128 | 0.5 (≈ 0.49 µM) | 0.25 (≈ 0.245 µM) | 0.25 (≈ 0.245 µM) | > 128 | 0.5 (≈ 0.49 µM) | 0.25 (≈ 0.245 µM) | 0.5 (≈ 0.49 µM) | > 128 | 2 (≈ 1.96 µM) | 16 (≈ 15.7 µM) | 16 (≈ 15.7 µM) | 0.5 (≈ 0.49 µM) | 1 (≈ 0.979 µM) | 0.5 (≈ 0.49 µM) | > 128 | 0.5 (≈ 0.49 µM) | 0.25 (≈ 0.245 µM) | 0.25 (≈ 0.245 µM) | > 128 | MIC [23]: > 128 µg/mL; MIC [21]: > 128 µg/mL; MIC [22]: 1 µg/mL (≈ 0.979 µM) | CCOC(=O)[C@H]1[C@H](C)O[C@@H](O[C@H]2[C@H](N(C)C)[C@@H](O)[C@H](O[C@H]3[C@@H](CC=O)C[C@@H](C)[C@@H](OC(C)=O)CN(CCCCc4ccccc4)CC[C@@H](C)OC(=O)C[C@@H](OC(=O)CC)[C@@H]3OC)O[C@@H]2C)C[C@@]1(C)OC(C)=O
> 128 | 2 (≈ 1.99 µM) | 2 (≈ 1.99 µM) | 2 (≈ 1.99 µM) | > 128 | 4 (≈ 3.97 µM) | 8 (≈ 7.94 µM) | > 128 | > 128 | > 128 | > 128 | > 128 | 4 (≈ 3.97 µM) | > 128 | 4 (≈ 3.97 µM) | > 128 | 4 (≈ 3.97 µM) | 1 (≈ 0.993 µM) | 2 (≈ 1.99 µM) | > 128 | MIC [23]: > 128 µg/mL; MIC [21]: > 128 µg/mL; MIC [22]: 8 µg/mL (≈ 7.94 µM) | CCOC(=O)[C@H]1[C@H](C)O[C@@H](O[C@H]2[C@H](N(C)C)[C@@H](O)[C@H](O[C@H]3[C@@H](CC=O)C[C@@H](C)[C@@H](OC(C)=O)CN(CCCCc4ccccc4)C[C@@H](C)OC(=O)C[C@@H](OC(=O)CC)[C@@H]3OC)O[C@@H]2C)C[C@@]1(C)OC(C)=O
